Measurements reported in PMC6605687 (The Journal of General Physiology, 2019).
Residue numbers refer to the chain shown, from its start.

Legend:
Type in all cases: cell-based
rP2X2 Lys308Gln = molecular target: T1, rP2X2 Lys308Gln (Rattus norvegicus, UniProt P49653, K308Q); test: Two-electrode voltage clamp, oocytes expressing rP2X2 Lys308Gln
T1 sequence (P49653 1-472 K308Q): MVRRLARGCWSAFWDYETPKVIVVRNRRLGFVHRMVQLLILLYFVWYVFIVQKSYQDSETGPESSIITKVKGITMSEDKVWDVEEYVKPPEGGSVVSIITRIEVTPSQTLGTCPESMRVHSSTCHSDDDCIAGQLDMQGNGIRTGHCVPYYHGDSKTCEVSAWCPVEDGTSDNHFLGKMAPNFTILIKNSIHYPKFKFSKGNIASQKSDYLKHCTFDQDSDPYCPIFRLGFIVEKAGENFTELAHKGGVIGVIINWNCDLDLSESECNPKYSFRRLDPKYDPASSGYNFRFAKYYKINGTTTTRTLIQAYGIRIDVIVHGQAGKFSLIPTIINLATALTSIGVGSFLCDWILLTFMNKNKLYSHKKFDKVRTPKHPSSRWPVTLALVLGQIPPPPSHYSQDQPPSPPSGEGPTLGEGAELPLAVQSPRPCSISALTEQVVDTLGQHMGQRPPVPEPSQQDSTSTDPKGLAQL
How it was run: (§1)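 Mutations were made by site-directed mutagenesis. Xenopus oocytes were injected with rP2X2 mRNA and incubated in L-15 at 18°C. Two-electrode voltage clamp was done 1–2 days later at −40 mV under ND96 perfusion (pH 7.4). ATP concentration-response currents were normalised and fitted to a one-component Hill equation for EC50 and Hill coefficient. Results are mean ± SEM, tested by one-way ANOVA with Dunnett's test against WT.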

rP2X2 Lys71Gln = molecular target: T2, rP2X2 Lys71Gln (Rattus norvegicus, UniProt P49653, K71Q); test: Two-electrode voltage clamp, oocytes expressing rP2X2 Lys71Gln
T2 sequence (P49653 1-472 K71Q): T1 sequence (P49653 1-472 K308Q) with K71Q, Q308K
How it was run: as §1

rP2X2 Lys308Arg = molecular target: T3, rP2X2 Lys308Arg (Rattus norvegicus, UniProt P49653, K308R); test: Two-electrode voltage clamp, oocytes expressing rP2X2 Lys308Arg
T3 sequence (P49653 1-472 K308R): T1 sequence (P49653 1-472 K308Q) with Q308R
How it was run: as §1

rP2X2 Val70Vah = molecular target: T4, rP2X2 Val70Vah (Rattus norvegicus, UniProt P49653); test: Two-electrode voltage clamp, oocytes expressing rP2X2 Val70Vah
T4 sequence (P49653 1-472): T1 sequence (P49653 1-472 K308Q) with Q308K

rP2X2 Val96Vah = molecular target: T5, rP2X2 Val96Vah (Rattus norvegicus, UniProt P49653); test: Two-electrode voltage clamp, oocytes expressing rP2X2 Val96Vah
T5 sequence (P49653 1-472): T1 sequence (P49653 1-472 K308Q) with Q308K
How it was run: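 The backbone ester was introduced by nonsense suppression. TAG-mutant rP2X2 mRNA was co-injected into Xenopus oocytes with tRNA enzymatically aminoacylated with 2-hydroxyisovaleric acid. Uncharged tRNA co-injection served as the negative control. After incubation at 18°C, two-electrode voltage clamp was done at −40 mV in ND96 (pH 7.4). ATP concentration-response data were normalised and Hill-fitted for EC50 and nH, given as mean ± SEM.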

rP2X2 Thr184Ser = molecular target: T6, rP2X2 Thr184Ser (Rattus norvegicus, UniProt P49653, T184S); test: Two-electrode voltage clamp, oocytes expressing rP2X2 Thr184Ser
T6 sequence (P49653 1-472 T184S): T1 sequence (P49653 1-472 K308Q) with T184S, Q308K
How it was run: as §1

How did the EC50 (rP2X2 Lys308Gln) turn out when `Nc1ncnc2c1ncn2[C@@H]1O[C@H](COP(=O)(O)OP(=O)(O)OP(=O)(O)O)[C@@H](O)[C@H]1O` [ATP, Adenosine 5′-triphosphate] was run?
Its EC50 is 5.8 mM.

And the EC50 (rP2X2 Lys71Gln)?
The EC50 was 6.3 mM.

And the EC50 (rP2X2 Lys308Arg)?
The EC50 was 6 mM.

And the “Fold increase in EC50, Val70Vah versus WT” value (rP2X2 Val70Vah; Val70Vah compared with WT)?
The value was “fourfold”.

What about the EC50 (rP2X2 Val70Vah; Val70Vah, mean ± SEM) of the same molecule?
Its EC50 is 0.12 ± 0.002 mM.

And the EC50 (rP2X2 Val96Vah)?
Its EC50 is 0.027 ± 0.002 mM.

And the “Effect of Vah incorporation on EC50 (in words)” value (rP2X2 Val96Vah; Val96Vah compared with WT)?
The value was “did not affect the ATP EC50”.

And the EC50 (rP2X2 Thr184Ser)?
Its EC50 is 0.026 ± 0.003 mM.

What about the “Sensitivity to agonist (in words)” value (rP2X2 Thr184Ser; Thr184Ser compared with WT) of the same molecule?
The value was “WT-like sensitivity”.
